The source made the active and inactive calls. No cut-off for these calls is given here.
Tests used:
[1] = molecular target: T1, Metabotropic glutamate receptor 4 (Homo sapiens, UniProt Q14833); assay: Activity at human mGluR4 expressed in CHO cells assessed as fold potentiation of glutamate-induced calcium flux at 30 uM by fluorescence assay relative to control
Target sequence in this assay (Q14833 whole entry, looked up): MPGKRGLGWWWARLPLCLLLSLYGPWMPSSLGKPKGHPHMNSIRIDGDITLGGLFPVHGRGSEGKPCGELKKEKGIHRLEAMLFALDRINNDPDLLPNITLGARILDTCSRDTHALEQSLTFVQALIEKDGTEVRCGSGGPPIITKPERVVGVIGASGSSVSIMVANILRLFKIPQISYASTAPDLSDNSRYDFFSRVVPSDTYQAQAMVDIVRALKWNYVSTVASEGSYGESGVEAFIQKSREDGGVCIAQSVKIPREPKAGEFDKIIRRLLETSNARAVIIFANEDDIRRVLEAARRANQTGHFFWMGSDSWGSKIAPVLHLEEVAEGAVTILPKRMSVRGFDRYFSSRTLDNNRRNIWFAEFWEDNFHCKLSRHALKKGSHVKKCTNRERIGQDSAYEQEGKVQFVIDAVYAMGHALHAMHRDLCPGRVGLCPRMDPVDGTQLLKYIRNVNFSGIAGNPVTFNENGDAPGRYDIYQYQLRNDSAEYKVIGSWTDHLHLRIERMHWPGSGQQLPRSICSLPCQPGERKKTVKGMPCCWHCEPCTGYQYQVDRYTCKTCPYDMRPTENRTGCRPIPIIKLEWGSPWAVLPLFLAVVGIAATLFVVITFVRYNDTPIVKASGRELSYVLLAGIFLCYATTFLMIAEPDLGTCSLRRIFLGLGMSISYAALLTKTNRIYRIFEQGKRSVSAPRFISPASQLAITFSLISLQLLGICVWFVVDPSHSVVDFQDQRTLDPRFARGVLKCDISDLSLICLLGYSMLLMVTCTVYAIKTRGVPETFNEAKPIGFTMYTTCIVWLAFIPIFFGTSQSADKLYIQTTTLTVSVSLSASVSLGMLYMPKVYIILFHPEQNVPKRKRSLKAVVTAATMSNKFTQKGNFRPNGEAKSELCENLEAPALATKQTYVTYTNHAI

[2] = molecular target: Metabotropic glutamate receptor 1 (Rattus norvegicus, UniProt P23385); assay: (§1) Antagonist activity at rat mGluR1 expressed in Syrian golden hamster BHK cells assessed as […] of glutamate-induced calcium flux by fluorescence assay; type: functional, cell-based
Sequence of Metabotropic glutamate receptor 1 (P23385 whole entry): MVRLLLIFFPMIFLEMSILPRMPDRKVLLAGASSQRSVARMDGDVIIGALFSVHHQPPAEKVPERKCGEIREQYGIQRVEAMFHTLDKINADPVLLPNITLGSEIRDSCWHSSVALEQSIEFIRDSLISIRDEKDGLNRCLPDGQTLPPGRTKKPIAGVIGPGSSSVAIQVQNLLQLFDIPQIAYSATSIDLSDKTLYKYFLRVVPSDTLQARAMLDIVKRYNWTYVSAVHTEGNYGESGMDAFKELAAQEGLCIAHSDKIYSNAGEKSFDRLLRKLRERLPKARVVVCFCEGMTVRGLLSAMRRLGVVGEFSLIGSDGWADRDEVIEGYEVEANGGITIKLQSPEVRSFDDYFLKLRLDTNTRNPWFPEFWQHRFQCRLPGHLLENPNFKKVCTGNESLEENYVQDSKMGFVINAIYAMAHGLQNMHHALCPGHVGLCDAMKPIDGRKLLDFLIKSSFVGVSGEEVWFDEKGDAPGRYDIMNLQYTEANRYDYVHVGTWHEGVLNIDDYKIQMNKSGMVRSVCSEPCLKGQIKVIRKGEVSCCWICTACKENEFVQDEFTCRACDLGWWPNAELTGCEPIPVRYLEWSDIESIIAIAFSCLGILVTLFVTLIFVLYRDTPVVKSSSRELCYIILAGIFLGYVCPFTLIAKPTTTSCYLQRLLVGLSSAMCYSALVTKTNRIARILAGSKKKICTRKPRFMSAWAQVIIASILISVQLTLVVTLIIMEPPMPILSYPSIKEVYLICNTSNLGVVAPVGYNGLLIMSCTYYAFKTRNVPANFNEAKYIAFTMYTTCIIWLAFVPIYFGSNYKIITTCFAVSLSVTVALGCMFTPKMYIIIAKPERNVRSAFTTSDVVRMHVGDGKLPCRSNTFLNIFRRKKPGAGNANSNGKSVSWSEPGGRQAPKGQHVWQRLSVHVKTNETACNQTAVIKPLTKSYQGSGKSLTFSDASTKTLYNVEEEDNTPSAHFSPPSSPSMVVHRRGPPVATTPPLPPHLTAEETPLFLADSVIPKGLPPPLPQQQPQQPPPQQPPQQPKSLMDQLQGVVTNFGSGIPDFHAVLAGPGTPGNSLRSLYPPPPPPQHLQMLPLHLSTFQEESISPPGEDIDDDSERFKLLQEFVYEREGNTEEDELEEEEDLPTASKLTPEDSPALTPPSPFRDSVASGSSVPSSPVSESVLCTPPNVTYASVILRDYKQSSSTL

[3] = molecular target: T1, Metabotropic glutamate receptor 4; assay: Activity at human mGluR4 expressed in CHO coexpressing Gqi5 assessed as potentiation of glutamate-induced calcium flux by fluorescence assay; type: functional
Method in brief: (§2)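 CHO cells stably co-expressing human mGluR4 and chimeric Gqi5, plated 30,000 cells/well in assay medium (DMEM, 10% dialyzed FBS, 20 mM HEPES) and grown overnight at 37 °C, 5% CO₂. Loaded with 1 µM Fluo-4AM in HBSS/20 mM HEPES/2.5 mM probenecid for 45 min at 37 °C.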
Target sequence in this assay (Q14833 whole entry): as the sequence (Q14833 whole entry, looked up) above

[4] = molecular target: T1, Metabotropic glutamate receptor 4; assay: Activity at human mGluR4 expressed in CHO coexpressing Gqi5 assessed as potentiation of calcium flux by fluorescence assay in absence of glutamate; type: functional
Method in brief: as §2
Target sequence in this assay (Q14833 whole entry): as the sequence (Q14833 whole entry, looked up) above

[5] = molecular target: Metabotropic glutamate receptor 1 (Rattus norvegicus) (UniProt P23385); assay: as §1; type: functional, cell-based; design: scale not given: the % may be the effect or the level left
Sequence of Metabotropic glutamate receptor 1 (Rattus norvegicus) (P23385 19-1199 limits assumed): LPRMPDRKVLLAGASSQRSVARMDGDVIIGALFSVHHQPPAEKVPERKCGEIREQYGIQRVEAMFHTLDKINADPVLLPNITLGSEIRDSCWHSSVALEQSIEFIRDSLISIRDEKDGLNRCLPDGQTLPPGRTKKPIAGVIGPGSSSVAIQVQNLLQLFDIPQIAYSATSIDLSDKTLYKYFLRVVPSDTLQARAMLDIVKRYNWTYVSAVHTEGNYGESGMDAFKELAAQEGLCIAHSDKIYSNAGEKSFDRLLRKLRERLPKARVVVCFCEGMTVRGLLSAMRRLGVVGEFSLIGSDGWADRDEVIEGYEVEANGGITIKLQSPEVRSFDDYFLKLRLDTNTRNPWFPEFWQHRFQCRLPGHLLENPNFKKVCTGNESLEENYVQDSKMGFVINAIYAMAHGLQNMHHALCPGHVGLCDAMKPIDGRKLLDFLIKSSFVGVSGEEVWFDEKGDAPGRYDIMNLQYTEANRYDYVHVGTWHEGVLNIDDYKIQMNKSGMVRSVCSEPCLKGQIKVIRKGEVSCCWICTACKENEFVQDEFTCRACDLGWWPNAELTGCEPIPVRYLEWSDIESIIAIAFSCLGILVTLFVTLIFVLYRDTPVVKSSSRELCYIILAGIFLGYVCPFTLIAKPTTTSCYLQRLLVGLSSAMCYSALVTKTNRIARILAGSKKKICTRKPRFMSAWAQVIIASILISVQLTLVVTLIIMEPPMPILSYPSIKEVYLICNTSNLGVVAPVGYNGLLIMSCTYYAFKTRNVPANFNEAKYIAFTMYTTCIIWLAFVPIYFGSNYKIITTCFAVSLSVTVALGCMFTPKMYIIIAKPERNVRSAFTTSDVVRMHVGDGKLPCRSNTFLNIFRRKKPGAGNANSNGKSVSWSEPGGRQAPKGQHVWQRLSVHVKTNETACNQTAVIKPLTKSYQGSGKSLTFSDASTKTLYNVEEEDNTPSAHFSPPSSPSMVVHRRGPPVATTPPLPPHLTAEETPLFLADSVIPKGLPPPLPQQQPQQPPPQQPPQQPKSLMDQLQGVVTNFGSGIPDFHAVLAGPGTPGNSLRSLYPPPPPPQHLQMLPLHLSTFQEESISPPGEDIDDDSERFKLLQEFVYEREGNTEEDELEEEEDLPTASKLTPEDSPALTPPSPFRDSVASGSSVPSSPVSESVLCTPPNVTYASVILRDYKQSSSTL

Row | Structure (SMILES) | fold change (FC) [1] | also measured
1 | Cc1ccc(-n2ncc3c(N4CCCC(C)C4)ncnc32)c(C)c1 (centres undefined) | 11.8 | IC50 [2]: 2.6 µM; EC50 [3]: 4.6 µM; Activity [4]: inactive
2 | Cc1ccc(-n2ncc3c(N4CCCC(C(F)(F)F)C4)ncnc32)c(C)c1 (centres undefined) | 9.9 | –
3 | O=C(Nc1ccccc1)[C@]12C[C@H]1/C(=N\O)c1ccccc1O2 | – | Activity [5]: 30%
4 | Cc1ccc(-n2ncc3c(N4CC(C)OC(C)C4)ncnc32)c(C)c1 (centres undefined) | 3.5 | –

Second part, led by results:

Row | fold change (FC) [1] | Structure (SMILES) | also measured
5 | 2.7 | CC1CCCN(c2ncnc3c2cnn3-c2ccccc2Cl)C1 (centres undefined) | –
6 | 2.4 | Cc1ccc(-n2ncc3c(N4CCC(n5c(=O)[nH]c6ccccc65)CC4)ncnc32)c(C)c1 | –

Source: ChEMBL document CHEMBL1144233 (Bioorg Med Chem Lett, 2008)
